The record followed here is ChEMBL document CHEMBL3286138, “Petasin activates AMP-activated protein kinase and modulates glucose metabolism” (J Nat Prod, 2014).

Activity calls are given as the source filed them. No cut-off for these calls is given here.

Experiment [1] has as its system Mus musculus. Nature of the experiment: Activation of AMPK in C57BL/6J mouse skeletal muscle assessed as increase of PGC-1alpha transcription at 500 mg/kg, sc after 2 hrs by RT-qPCR analysis. Conditions: Muscle tissue.
Experiment [2] deals with H4IIE. In words: Increase of AMPK phosphorylation at Thr172 in rat H4IIE cells at 5 to 10 uM after 1 hr by ELISA. It is filed as cell-based. The method, boiled down: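 Confluent H4IIE cells in 96-well plates were starved overnight in serum-free DMEM (1 g/L glucose), then treated 1 h at 37 °C. Cells were fixed in 4% formaldehyde and endogenous peroxidase quenched with H2O2. Plates were blocked with 10% FBS and probed overnight at 4 °C with anti-p-AMPKα (Thr172), then with HRP secondary and TMB read-out. Mean ± SE, n = 4; Dunnett's test against basal.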

Experiment [3] has as its system Mus musculus. Nature of the experiment: Activation of AMPK in C57BL/6J mouse liver assessed as phosphorylated ACC level at 200 mg/kg, po after 2 hrs by Western blot analysis. On the set-up: dose 200 mg/kg. The class given is functional, organism-based. The method, boiled down:
(§1)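 Male C57BL/6J mice (10 weeks), fasted 4 h, given a single oral dose of 200 mg/kg in 0.5% carboxymethyl cellulose with 0.5% polyoxyethylene sorbitan. Dissected under chloral hydrate anesthesia (500 mg/kg ip) 2 h later. Liver, epididymal white adipose and quadriceps were homogenized in RIPA buffer and immunoblotted for p-AMPKα (Thr172) and p-ACC (Ser79). Signals normalized to α-tubulin; mean ± SE, 5 mice; Student's t test against vehicle.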

For experiment [4], the system named is Mus musculus. Nature of the experiment: Activation of AMPK in C57BL/6J mouse white adipose tissue at 200 mg/kg, po after 2 hrs by Western blot analysis. The class given is functional, organism-based. On the set-up: dose 200 mg/kg. In outline:
as §1

The test system of experiment [5] is Mus musculus. In words: Activation of AMPK in C57BL/6J mouse white adipose tissue assessed as phosphorylated ACC level at 200 mg/kg, po after 2 hrs by Western blot analysis. The arrangement: dose 200 mg/kg. It is filed as functional, organism-based. The method, boiled down: as §1
Experiment [6] relates to Mus musculus. Nature of the experiment: Activation of AMPK in C57BL/6J mouse skeletal muscle at 200 mg/kg, po after 2 hrs by Western blot analysis. The class given is functional, organism-based. The arrangement: dose 200 mg/kg. Conditions: Muscle tissue. In outline: as §1
The subject of experiment [7] is Mus musculus. In words: Activation of AMPK in glucose loaded C57BL/6J mouse assessed as decrease of AUC of blood glucose level at 100 to 200 mg/kg, po after 1 hr by oral glucose tolerance test. The class given is functional, organism-based. In outline: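 Male C57BL/6J mice, fasted 15 h, dosed orally at 100 or 200 mg/kg. Glucose (1 M solution, 1 g/kg) given orally 60 min later. Tail-vein blood glucose read at 0, 15, 30, 45, 60, 90 and 120 min, and AUC calculated from the curve. Mean ± SE, 5 mice; one-way ANOVA with Dunnett's test against vehicle.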

The test system of experiment [8] is Mus musculus. In words: Activation of AMPK in glucose loaded C57BL/6J mouse assessed as decrease of AUC of blood glucose level at 500 mg/kg, po after 1 hr by oral glucose tolerance test. The arrangement: dose 500 mg/kg. It is filed as functional, organism-based.
In experiment [9] the test system is H4IIE. In words: Activation of AMPK in rat H4IIE cells assessed as increase of AMP level by spectrophotometric analysis. The class given is cell-based. The method, boiled down: (§2)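 Serum-starved H4IIE hepatoma cells, differentiated C2C12 myotubes and differentiated 3T3-L1 adipocytes were exposed 1, 2 and 2 h respectively. Cells were lysed in Tris/SDS/glycerol, nuclease-digested, perchloric acid-extracted and neutralized. ATP, ADP and AMP were separated by C18 HPLC in phosphate buffer at pH 6.2, 40 °C, with detection at […]. AMP/ATP and ADP/ATP ratios were calculated from these levels; mean ± SE, n = 3.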

The test system of experiment [10] is 3T3-L1. In words: Activation of AMPK in mouse 3T3L1 cells assessed as increase of AMP level by spectrophotometric analysis. The class given is cell-based. The method, boiled down:
as §2

The subject of experiment [11] is C2C12. Nature of the experiment: Activation of AMPK in mouse C2C12 cells assessed as increase of AMP level by spectrophotometric analysis. It is filed as cell-based. In outline:
as §2

In experiment [12] the test system is H4IIE. Nature of the experiment: Activation of AMPK in rat H4IIE cells assessed as increase of ADP level by spectrophotometric analysis. It is filed as cell-based. The method, boiled down: as §2
The subject of experiment [13] is 3T3-L1. In words: Activation of AMPK in mouse 3T3L1 cells assessed as increase of ADP level by spectrophotometric analysis. The class given is cell-based. In outline: as §2
The test system of experiment [14] is C2C12. Nature of the experiment: Activation of AMPK in mouse C2C12 cells assessed as increase of ADP level by spectrophotometric analysis. The class given is cell-based. The method, boiled down:
as §2

Experiment [15] has as its system H4IIE. Nature of the experiment: Activation of AMPK in rat H4IIE cells assessed as decrease of ATP level by spectrophotometric analysis. It is filed as cell-based. In outline:
as §2

Experiment [16] relates to 3T3-L1. In words: Activation of AMPK in mouse 3T3L1 cells assessed as decrease of ATP level by spectrophotometric analysis. It is filed as cell-based. The method, boiled down: as §2
In experiment [17] the test system is C2C12. In words: Activation of AMPK in mouse C2C12 cells assessed as decrease of ATP level by spectrophotometric analysis. The class given is cell-based. In outline: as §2
The test system of experiment [18] is H4IIE. Nature of the experiment: Activation of AMPK in rat H4IIE cells assessed as increase of AMP/ATP ratio level after 1 hr by spectrophotometric analysis. The class given is cell-based. In outline: as §2
In experiment [19] the test system is 3T3-L1. Nature of the experiment: Activation of AMPK in mouse 3T3L1 cells assessed as increase of AMP/ATP ratio level after 2 hrs by spectrophotometric analysis. The class given is cell-based. The method, boiled down: as §2
In experiment [20] the test system is C2C12. In words: Activation of AMPK in mouse C2C12 cells assessed as increase of AMP/ATP ratio level after 2 hrs by spectrophotometric analysis. The class given is cell-based. The method, boiled down:
as §2

Experiment [21] has as its system H4IIE. In words: Activation of AMPK in rat H4IIE cells assessed as increase of ADP/ATP ratio level after 1 hr by spectrophotometric analysis. It is filed as cell-based. In outline: as §2
For experiment [22], the system named is 3T3-L1. Nature of the experiment: Activation of AMPK in mouse 3T3L1 cells assessed as increase of ADP/ATP ratio level after 2 hrs by spectrophotometric analysis. The class given is cell-based. In outline:
as §2

The test system of experiment [23] is C2C12. Nature of the experiment: Activation of AMPK in mouse C2C12 cells assessed as increase of ADP/ATP ratio level after 2 hrs by spectrophotometric analysis. It is filed as cell-based. The method, boiled down:
as §2

Experiment [24] is filed under the species Rattus norvegicus. Nature of the experiment: Inhibition of rat liver mitochondrial respiratory chain complex 1 assessed as reduction of oxygen consumption at stage 4 at 10 uM in presence of glutamate and ADP. The method, boiled down: (§3)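 Liver mitochondria from Wistar rats were isolated by differential centrifugation in sucrose/Tris-MOPS/EGTA at pH 7.4, with respiratory control ratio 5−7. O2 uptake was measured with a Clark electrode, State 3/4 induced by 100 μM ADP. Complex I substrate was 5 mM glutamate plus 2.5 mM malate; complex II substrate was 5 mM succinate plus 2 μM rotenone. Dose−response run; mean ± SE, n = 3.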

The species entered for experiment [25] is Rattus norvegicus. Nature of the experiment: Inhibition of rat liver mitochondrial respiratory chain complex 1 assessed as reduction of oxygen consumption at stage 4 in presence of glutamate and malate. The method, boiled down:
as §3

Experiment [26] is filed under the species Rattus norvegicus. In words: Inhibition of rat liver mitochondrial respiratory chain complex 2 assessed as reduction of oxygen consumption at stage 4 in presence of succinate and rotenone. In outline:
as §3

Experiment [27] has as its target AMP-activated protein kinase, AMPK (Homo sapiens) (UniProt P54646+O43741+P54619+Q9UGJ0+Q9Y478+Q13131+Q9UGI9). Nature of the experiment: Activation of AMPK in LKB1-deficient human HeLa cells at 10 to 100 uM after 1 hr by Western blot analysis. It is filed as cell-based.
The target of experiment [28] is 5'-AMP-activated protein kinase catalytic subunit alpha-1 (Rattus norvegicus) (UniProt P54645). Nature of the experiment: Increase of AMPKalpha phosphorylation at Thr172 in rat H4IIE cells after 1 hr by Western blot analysis. It is filed as cell-based. In outline:
(§4)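 H4IIE cells grown in 1 g/L glucose DMEM, serum-starved overnight, then treated 1 h; 2 mM AICAR served as reference. Lysates (50−100 μg protein) were run on 7.5% SDS-PAGE and immunoblotted for p-AMPKα (Thr172), p-ACC (Ser79), total AMPKα and total ACC.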

Experiment [29] has the same target. Nature of the experiment: Activation of AMPKalpha in rat H4IIE cells assessed as ACC phosphorylation at Ser79 after 1 hr by Western blot analysis. The class given is cell-based. The method, boiled down: as §4
Experiment [30] has the same target. Nature of the experiment: Increase of AMPKalpha phosphorylation at Thr172 in rat H4IIE cells at 0.3 uM after […] by Western blot analysis. It is filed as cell-based.
The target of experiment [31] is 5'-AMP-activated protein kinase catalytic subunit alpha-1 (Mus musculus) (UniProt Q5EG47). Nature of the experiment: Increase of AMPKalpha phosphorylation at Thr172 in mouse 3T3L1 cells at 10 uM after 2 hrs by Western blot analysis. It is filed as cell-based. Conditions: 3T3-L1. In outline: (§5)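 Cells were starved, then treated 2 h with 2 mM AICAR as reference. C2C12 cells were myotubes differentiated 4 days in 2% horse serum. 3T3-L1 cells were adipocytes differentiated with insulin, dexamethasone and IBMX and used at days 10−14. Lysates were immunoblotted on 7.5% SDS-PAGE for p-AMPKα (Thr172), p-ACC (Ser79), total AMPKα and total ACC.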

Experiment [32] has the same target. Nature of the experiment: Increase of AMPKalpha phosphorylation at Thr172 in mouse C2C12 cells at 5 uM after 2 hrs by Western blot analysis. It is filed as cell-based. In outline:
as §5

Experiment [33] deals with Mus musculus. In words: Activation of AMPK in C57BL/6J mouse liver at 200 mg/kg, po after 2 hrs by Western blot analysis. It is filed as functional, organism-based. The arrangement: dose 200 mg/kg. In outline: as §1
Experiment [34] has as its system Mus musculus. In words: Activation of AMPK in C57BL/6J mouse skeletal muscle assessed as increase of PGC-1alpha transcription at 100 to 200 mg/kg, po after 2 hrs by RT-qPCR analysis. Conditions: Muscle tissue.

Sequence of 5'-AMP-activated protein kinase catalytic subunit alpha-1 (Rattus norvegicus) (P54645 whole entry): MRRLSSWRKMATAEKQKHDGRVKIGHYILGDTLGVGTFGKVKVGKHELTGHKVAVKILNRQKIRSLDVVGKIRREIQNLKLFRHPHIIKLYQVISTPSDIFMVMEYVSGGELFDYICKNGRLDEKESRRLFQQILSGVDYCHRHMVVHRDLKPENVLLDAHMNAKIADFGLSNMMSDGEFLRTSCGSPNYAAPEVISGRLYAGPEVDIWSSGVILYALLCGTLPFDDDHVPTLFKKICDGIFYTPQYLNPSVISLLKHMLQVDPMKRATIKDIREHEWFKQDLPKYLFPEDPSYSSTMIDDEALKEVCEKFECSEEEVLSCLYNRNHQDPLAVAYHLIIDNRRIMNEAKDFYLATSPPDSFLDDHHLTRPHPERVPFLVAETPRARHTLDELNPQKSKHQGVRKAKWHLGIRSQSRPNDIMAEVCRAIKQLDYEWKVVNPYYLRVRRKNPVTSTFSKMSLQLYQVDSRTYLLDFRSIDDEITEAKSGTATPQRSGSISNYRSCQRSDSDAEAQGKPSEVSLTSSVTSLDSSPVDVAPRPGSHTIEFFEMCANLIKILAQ
Sequence of 5'-AMP-activated protein kinase catalytic subunit alpha-1 (Mus musculus) (Q5EG47 whole entry): as the sequence (P54645 whole entry) above, with T269A, E518D counted along it

As to `NC(=O)c1ncn([C@@H]2O[C@H](CO)[C@@H](O)[C@H]2O)c1N`, the outcome in experiment [1] was Active.

In the case of `C/C=C(/C)C(=O)O[C@@H]1CCC2=CC(=O)C(=C(C)C)C[C@]2(C)[C@H]1C`, the result in [2] was Active.

`C=C(C)[C@@H]1C[C@@]2(C)C(=CC1=O)CC[C@@H](OC(=O)/C(C)=C\C)[C@@H]2C`: the result in experiment [3], in experiment [4], in [5], in experiment [6], in [7] and in experiment [8] was Active. Also, the outcome in experiment [27], in [2], in experiment [30], in experiment [31], in experiment [32] and in experiment [33] was Active. Moreover, the result in experiment [34] was Active. Besides, the Activity entry in [9], in [10], in experiment [11], in [12], in [13] and in experiment [14] was “Dose-dependent effect” each time. In addition, the Activity result in experiment [15], in experiment [16], in experiment [17], in experiment [18], in [19] and in [20] was “Dose-dependent effect” in each case. Further, the Activity result in experiment [21], in [22], in [23], in experiment [28] and in experiment [29] was “Dose-dependent effect” each time. Moreover, in experiment [24], the inhibition result was “Active”. The inhibition entry in experiment [25] is “Dose-dependent effect”. In addition, the inhibition result in [26] was “inactive”.
